Source: PubChem BioAssay (several laboratories)
Hits are enriched below; roughly 2% of the tested compounds scored in any of these assays.
CHOP UPR activ: activators of apoptotic CHOP UPR arm, primary screen, cell-based, CHO-CHOP luciferase reporter, luminescence, uHTS; 330,000 compounds, 0.34% hits; UPR activation; percent of tunicamycin response over DMSO baseline; activation, % at 10 µM;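 active = at 10 µM dose, activation of 40% or more, normalized to positive control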;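 note: 100% = tunicamycin at 10 µg/mL and 0% = DMSO alone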
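Dosing – one dose, 10 µM in 0.5% DMSO · System – CHO-CHOP cells, stable luciferase reporter of PERK-eIF2a-CHOP signalling · Input – 500 cells/well · Control set – tunicamycin 10 µg/mL final as positive, DMSO-only wells as negative · Timing – 6 h compound treatment, 37 °C · Measure – % activation vs tunicamycin · Technique – luminescence read with Steady-Glo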
XBP1 UPR activ: activators of adaptive XBP1 UPR arm, primary screen, cell-based, CHO-XBP1 luciferase reporter, luminescence, uHTS. 330,000 compounds, 0.33% hits. activation, % at 20 µM. IRE1-XBP1 UPR activation; percent of tunicamycin response, DMSO as zero;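 active = versus positive control, 20 µM dose yields 30% or more activation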;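 note: 100% = tunicamycin at 10 µg/mL and 0% = DMSO only wells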
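Material – CHO cell line with stable XBP1 luciferase reporter · Buffer or medium – F12 plus 10% FBS · Compound – single point, 20 µM final compound, 1% DMSO · Schedule – 16-18 h cell attachment at 37 °C, then 6 h compound exposure · Signal – Steady-Glo luminescence read · Benchmarks – high control tunicamycin 10 µg/mL final, low control DMSO vehicle only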
MC4R antag cAMP: MC4R antagonists of cAMP signaling, primary screen, cell-based, TR-FRET, antagonist arm of biased-ligand search | Melanocortin receptor 4 (Homo sapiens), P32245 | MC4R-expressing cells, MTII-stimulated cAMP, LANCE TR-FRET | inhibition, % at 6.5 µM | 360,000 compounds, 0.48% hits | AID 540295, 2011;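 active = inhibition above its plate's cutoff, the mean of tested wells on that plate plus 3 SD, cut at about 29% in these data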;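 note: 0% = Melanotan II alone and 100% = Melanotan II plus saturating MCL0020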
Target sequence (P32245 whole entry, looked up): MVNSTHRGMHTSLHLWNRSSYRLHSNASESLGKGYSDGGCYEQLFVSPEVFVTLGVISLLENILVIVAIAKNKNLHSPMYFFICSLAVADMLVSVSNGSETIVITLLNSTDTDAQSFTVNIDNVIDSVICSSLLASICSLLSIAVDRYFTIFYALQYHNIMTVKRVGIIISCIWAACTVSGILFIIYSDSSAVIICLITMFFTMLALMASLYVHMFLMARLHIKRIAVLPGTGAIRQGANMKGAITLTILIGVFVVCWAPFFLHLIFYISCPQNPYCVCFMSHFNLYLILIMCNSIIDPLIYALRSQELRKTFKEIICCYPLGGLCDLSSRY
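Test system: U2OS cells stably expressing human melanocortin 4 receptor (MC4R); also added: Melanotan II challenge; compound: 6.5 µM single dose; timing: 30-min compound preincubation, 1-h Melanotan II challenge, 1-h detection, room temperature; signal: Eu-cAMP/anti-cAMP TR-FRET, emission 671 nm; repeats: one well per compound, no replicates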
A1 inh: caspase 3/7 activation in MEF A1-2A-BIM cells, primary screen, A1 inhibitor project, cell-based, luminescence, HTS. 330,000 compounds, 0.066% hits. AID 2462, 2010. Caspase-Glo 3/7 luminescence, 3 h; percent of clofoctol response, vehicle zero. caspase activation, % (test concentration not listed);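 active = over half of replicate activation scores above 10%, or exactly half above 10 with the replicate mean above 10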
MC4R barr agon: MC4R agonists recruiting beta-arrestin, primary screen, cell-based, luminescence, agonist arm of biased-ligand search; 360,000 compounds, 0.98% hits; Melanocortin receptor 4 (Homo sapiens), P32245; U2OS MC4R beta-arrestin complementation; percent of melanotan II response, DMSO zero; activation, % at 8.9 µM;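 active = activation above a per-plate cutoff, the mean activation of sample wells on that plate plus 3 SD, cut at about 8% in these data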
cAMP nonselect: nonselective cAMP signaling inhibitors, parental cells, counter-screen for MC4R biased antagonist project, cell-based, TR-FRET, U2OS, forskolin, triplicate; LANCE TR-FRET; 1,600 compounds, 26% hits; AID 602193, 2012; shares compounds with MC4R antag cAMP; inhibition, % at 6.5 µM;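 active = mean inhibition over triplicates above the low-control well mean plus 3 SD, set per campaign, cut at about 13% in these data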;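 note: signal is single emission at 671 nm which falls as cellular cAMP rises; 0% = forskolin-stimulated wells and 100% = buffer without forskolin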
MC4R antag conf: MC4R cAMP antagonists, retest, confirmation, cell-based, TR-FRET; MC4R-expressing cells, MTII-stimulated cAMP; 1,600 compounds, 27% hits; shares compounds with MC4R antag cAMP; inhibition, % at 6.5 µM; in the data active = inhibition above about 29%;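 note: 0% = agonist stimulated wells alone and 100% = agonist stimulated wells plus saturating reference antagonist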
* marks the source's active call; other numbers are inactive results.

Cc1ccc([C@H]2C(C#N)=C(N)Oc3cc(C)oc(=O)c32)o1 was read as CHOP UPR activ 1, XBP1 UPR activ -6, MC4R antag cAMP 30*, A1 inh 0, MC4R barr agon 0, cAMP nonselect -2 and MC4R antag conf -8.
Cc1ccc(C=NNc2nc3c([nH]2)c(=O)n(C)c(=O)n3C)cc1 was read as MC4R antag cAMP 43*, MC4R barr agon -2, cAMP nonselect 2 and MC4R antag conf 0.
Screening CSc1snnc1-c1ccccc1 returned CHOP UPR activ 0, XBP1 UPR activ -2, MC4R antag cAMP 2, A1 inh 0 and MC4R barr agon -2.
For CCOc1cccc(/C=N/N2CCN(c3ccc(Cl)cc3)CC2)c1O the results were CHOP UPR activ 1, XBP1 UPR activ -2, MC4R antag cAMP 32*, A1 inh 0, MC4R barr agon 0, cAMP nonselect 6 and MC4R antag conf -8.
O=C1CC2(CCCCC2)CC(=O)N1CCc1ccccc1 was read as MC4R antag cAMP 7 and MC4R barr agon -1.
`COCCCn1c(=O)/c(=C\c2cccc(OC)c2OC)s/c1=C(/C#N)C(=O)Nc1ccc(C(=O)O)cc1` gave CHOP UPR activ 1, XBP1 UPR activ 0, MC4R antag cAMP 29*, A1 inh 0, MC4R barr agon 0, cAMP nonselect -8 and MC4R antag conf -5.
CNc1nc(N)c([N+](=O)[O-])c(NC2CCCCC2)n1 was read as CHOP UPR activ -2, XBP1 UPR activ 9, MC4R antag cAMP -8, A1 inh -1 and MC4R barr agon 0.
Screening CC(=O)N(CCc1ccccc1)c1ccc2c(c1)C1CC2CCN1C(=O)OCc1ccccc1 (centres undefined) returned MC4R antag cAMP 5 and MC4R barr agon 0.
Screening CCCOc1ccc(-c2c(C(=O)N/N=C/c3ccccc3)nnn2-c2nonc2N)cc1 returned CHOP UPR activ -1, XBP1 UPR activ 12, MC4R antag cAMP 30*, A1 inh 1, MC4R barr agon 0, cAMP nonselect 6 and MC4R antag conf 10.
Screening CC(=O)NCCNC(=O)[C@H](Cc1ccccc1)NC(=O)c1cccs1 returned CHOP UPR activ 0, XBP1 UPR activ -3, MC4R antag cAMP 9, A1 inh -1 and MC4R barr agon 0.
For C[C@H]1CN([C@@H](C)CO)C(=O)c2cc(C3=CCCC3)cnc2O[C@@H]1CN(C)C(=O)c1ccncc1 the results were MC4R antag cAMP 0 and MC4R barr agon -1.
For Cc1cc(/C=C2/NC(=O)N(Cc3ccccc3F)C2=O)c(C)n1-c1ccccn1 the results were CHOP UPR activ 2, XBP1 UPR activ 3, MC4R antag cAMP 8, A1 inh -1 and MC4R barr agon -2.
Cc1ccccc1-n1c(SCC(=O)Nc2c(C)cccc2C)nc(O)cc1=O was read as CHOP UPR activ 1, XBP1 UPR activ -4, MC4R antag cAMP 34*, A1 inh 0, MC4R barr agon 2, cAMP nonselect 4 and MC4R antag conf -8.
Screening CC(=O)Nc1ccc(NC(=O)C(C)OC(=O)CCC2CCCCC2)cc1 (centres undefined) returned CHOP UPR activ 1, XBP1 UPR activ -1, MC4R antag cAMP -2, A1 inh -1 and MC4R barr agon -1.
`O=S(=O)(Nc1cccc(Cl)c1)c1ccc(-n2cccn2)cc1` gave CHOP UPR activ 0, XBP1 UPR activ -1, MC4R antag cAMP -1, A1 inh 1 and MC4R barr agon 3.
